Results on nine compounds are retold here after ChEMBL document CHEMBL3108706, “Design, synthesis, and biological activity of novel dicoumarol glucagon-like peptide 1 conjugates” (J Med Chem, 2013).

Structures are written as SMILES.

The target of data set [1] is Glucagon-like peptide 1 receptor (Homo sapiens, UniProt P43220). The data set can be described thus: Activation of human GLP-1 receptor overexpressed in HEK293 cells assessed as cAMP accumulation after 20 mins by HTRF assay. The format is functional, cell-based. A general note: cAMP levels reflect the balance of adenylyl cyclase and phosphodiesterase activity.
Glucagon-like peptide 1 receptor, sequence (P43220 whole entry): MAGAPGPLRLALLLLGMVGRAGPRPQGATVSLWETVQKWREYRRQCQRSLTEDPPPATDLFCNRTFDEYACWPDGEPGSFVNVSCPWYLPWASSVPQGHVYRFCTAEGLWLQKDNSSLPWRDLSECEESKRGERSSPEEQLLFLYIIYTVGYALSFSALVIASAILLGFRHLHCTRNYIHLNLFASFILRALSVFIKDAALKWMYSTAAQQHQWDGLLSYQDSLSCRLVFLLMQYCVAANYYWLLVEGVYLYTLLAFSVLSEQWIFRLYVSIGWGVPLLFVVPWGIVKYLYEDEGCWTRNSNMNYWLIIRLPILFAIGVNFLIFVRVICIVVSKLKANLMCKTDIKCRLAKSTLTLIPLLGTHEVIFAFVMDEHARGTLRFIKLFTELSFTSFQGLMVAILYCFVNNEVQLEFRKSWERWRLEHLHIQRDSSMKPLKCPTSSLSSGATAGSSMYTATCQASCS
The target of another data set is albumin (Homo sapiens, UniProt P02768). The data set can be described thus: Binding affinity to human serum albumin at 100 ug/mL after 3 hrs relative to control. The format is ADME. The conditions noted are these: read-out: PB (converted). The method in brief: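 Peptide at 100 μg/mL in PBS (50 μL) was incubated with HSA-conjugated Sepharose resin for 3 h at 25 °C, then centrifuged (1000 rpm, 10 min). Unbound peptide in the supernatant was quantified by micro BCA assay. Nonspecific adsorption was corrected with NHS-inactivated, albumin-free resin.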
albumin, sequence (P02768 whole entry): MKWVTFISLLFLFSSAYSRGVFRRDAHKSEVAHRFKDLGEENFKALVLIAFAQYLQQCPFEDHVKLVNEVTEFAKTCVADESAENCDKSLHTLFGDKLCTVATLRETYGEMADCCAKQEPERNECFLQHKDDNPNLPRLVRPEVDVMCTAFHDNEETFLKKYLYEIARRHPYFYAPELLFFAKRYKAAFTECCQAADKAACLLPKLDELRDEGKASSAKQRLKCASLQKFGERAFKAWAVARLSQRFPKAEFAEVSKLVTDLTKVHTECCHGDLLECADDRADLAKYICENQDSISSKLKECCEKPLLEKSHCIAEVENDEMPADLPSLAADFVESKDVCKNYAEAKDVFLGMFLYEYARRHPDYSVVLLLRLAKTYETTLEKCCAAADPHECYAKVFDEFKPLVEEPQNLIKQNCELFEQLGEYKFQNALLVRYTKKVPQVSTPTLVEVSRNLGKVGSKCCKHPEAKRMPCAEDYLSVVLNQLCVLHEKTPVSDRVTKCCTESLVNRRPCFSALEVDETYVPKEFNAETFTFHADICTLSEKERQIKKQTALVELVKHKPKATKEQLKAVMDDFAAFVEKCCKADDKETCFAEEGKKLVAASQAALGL

The nature of data set [2]: Half life in Sprague-Dawley rat plasma at 1000 ng/mL by LC-MS/MS analysis. It is filed as ADME, cell-free.

What is called EC50 is the concentration needed to bring the measured effect to its halfway point. A word on the half-life: it is how long it takes for the measured level to halve. Consider `CC[C@H](C)[C@H](NC(=O)[C@H](Cc1ccccc1)NC(=O)[C@H](CCC(=O)O)NC(=O)[C@H](CCCCN)NC(=O)[C@H](C)NC(=O)[C@H](C)NC(=O)[C@H](CCC(N)=O)NC(=O)CNC(=O)[C@H](CCC(=O)O)NC(=O)[C@H](CC(C)C)NC(=O)[C@H](Cc1ccc(O)cc1)NC(=O)[C@H](CO)NC(=O)[C@H](CO)NC(=O)[C@@H](NC(=O)[C@H](CC(=O)O)NC(=O)[C@H](CO)NC(=O)[C@@H](NC(=O)[C@H](Cc1ccccc1)NC(=O)[C@@H](NC(=O)CNC(=O)[C@H](CCC(=O)O)NC(=O)CNC(=O)[C@@H](N)Cc1cnc[nH]1)[C@@H](C)O)[C@@H](C)O)C(C)C)C(=O)N[C@@H](C)C(=O)N[C@@H](Cc1c[nH]c2ccccc12)C(=O)N[C@@H](CC(C)C)C(=O)N[C@H](C(=O)N[C@@H](CSC1CC(=O)N(CCC(=O)Nc2ccc(C(c3c(O)c4ccccc4oc3=O)c3c(O)c4ccccc4oc3=O)cc2)C1=O)C(=O)NCC(=O)N[C@@H](CCCNC(=N)N)C(N)=O)C(C)C` (stereo partly specified), for which the EC50 in data set [1] came out at 6.5 pM. For the same compound, at albumin, the fraction unbound at 3 h, 100 ug/mL was 0.273. Further, in data set [2], the half-life at 1000 ng/mL was 19.3 h.
For `CC[C@H](C)[C@H](NC(=O)[C@H](Cc1ccccc1)NC(=O)[C@H](CCC(=O)O)NC(=O)[C@H](CCCCN)NC(=O)[C@H](C)NC(=O)[C@H](C)NC(=O)[C@H](CCC(N)=O)NC(=O)CNC(=O)[C@H](CCC(=O)O)NC(=O)[C@H](CC(C)C)NC(=O)[C@H](Cc1ccc(O)cc1)NC(=O)[C@H](CO)NC(=O)[C@H](CO)NC(=O)[C@@H](NC(=O)[C@H](CC(=O)O)NC(=O)[C@H](CO)NC(=O)[C@@H](NC(=O)[C@H](Cc1ccccc1)NC(=O)[C@@H](NC(=O)CNC(=O)[C@H](CCC(=O)O)NC(=O)CNC(=O)[C@@H](N)Cc1cnc[nH]1)[C@@H](C)O)[C@@H](C)O)C(C)C)C(=O)N[C@@H](C)C(=O)N[C@@H](Cc1c[nH]c2ccccc12)C(=O)N[C@@H](CC(C)C)C(=O)N[C@H](C(=O)N[C@@H](CSC1CC(=O)N(CCCCCC(=O)Nc2ccc(C(c3c(O)c4ccccc4oc3=O)c3c(O)c4ccccc4oc3=O)cc2)C1=O)C(=O)NCC(=O)N[C@@H](CCCNC(=N)N)C(N)=O)C(C)C` (stereo partly specified), in that order: 7.3 pM, 0.198 and 22.1 h.
Take `CC[C@H](C)[C@H](NC(=O)[C@H](Cc1ccccc1)NC(=O)[C@H](CCC(=O)O)NC(=O)[C@H](CCCCN)NC(=O)[C@H](C)NC(=O)[C@H](C)NC(=O)[C@H](CCC(N)=O)NC(=O)CNC(=O)[C@H](CCC(=O)O)NC(=O)[C@H](CC(C)C)NC(=O)[C@H](Cc1ccc(O)cc1)NC(=O)[C@H](CO)NC(=O)[C@H](CO)NC(=O)[C@@H](NC(=O)[C@H](CC(=O)O)NC(=O)[C@H](CO)NC(=O)[C@@H](NC(=O)[C@H](Cc1ccccc1)NC(=O)[C@@H](NC(=O)CNC(=O)[C@H](CCC(=O)O)NC(=O)CNC(=O)[C@@H](N)Cc1cnc[nH]1)[C@@H](C)O)[C@@H](C)O)C(C)C)C(=O)N[C@@H](C)C(=O)N[C@@H](Cc1c[nH]c2ccccc12)C(=O)N[C@@H](CC(C)C)C(=O)N[C@H](C(=O)N[C@@H](CCCCN)C(=O)NCC(=O)N[C@@H](CCCNC(=N)N)C(=O)N[C@@H](CSC1CC(=O)N(CCCCCC(=O)Nc2ccc(C(c3c(O)c4ccccc4oc3=O)c3c(O)c4ccccc4oc3=O)cc2)C1=O)C(N)=O)C(C)C` (stereo partly specified): in data set [1], the EC50 came out at 3.2 pM. For the same compound, the fraction unbound at 3 h, 100 ug/mL on albumin is 0.248. In data set [2], this compound gave a half-life at 1000 ng/mL of 18.6 h.
For the compound `CC[C@H](C)[C@H](NC(=O)[C@H](Cc1ccccc1)NC(=O)[C@H](CCC(=O)O)NC(=O)[C@H](CS)NC(=O)[C@H](C)NC(=O)[C@H](C)NC(=O)[C@H](CCC(N)=O)NC(=O)CNC(=O)[C@H](CCC(=O)O)NC(=O)[C@H](CC(C)C)NC(=O)[C@H](Cc1ccc(O)cc1)NC(=O)[C@H](CO)NC(=O)[C@H](CO)NC(=O)[C@@H](NC(=O)[C@H](CC(=O)O)NC(=O)[C@H](CO)NC(=O)[C@@H](NC(=O)[C@H](Cc1ccccc1)NC(=O)[C@@H](NC(=O)CNC(=O)[C@H](CCC(=O)O)NC(=O)CNC(=O)[C@@H](N)Cc1cnc[nH]1)[C@@H](C)O)[C@@H](C)O)C(C)C)C(=O)N[C@@H](C)C(=O)N[C@@H](Cc1c[nH]c2ccccc12)C(=O)N[C@@H](CC(C)C)C(=O)N[C@H](C(=O)N[C@@H](CCCCN)C(=O)NCC(=O)N[C@@H](CCCNC(=N)N)C(N)=O)C(C)C`, the EC50 in data set [1] is 3.2 pM. Moreover, the fraction unbound at 3 h, 100 ug/mL at albumin was 0.949. In data set [2], this compound had a half-life at 1000 ng/mL of 0.7 h.
Take `CC[C@H](C)[C@H](NC(=O)[C@H](Cc1ccccc1)NC(=O)[C@H](CCC(=O)O)NC(=O)[C@H](CCCCN)NC(=O)[C@H](C)NC(=O)[C@H](C)NC(=O)[C@H](CCC(N)=O)NC(=O)CNC(=O)[C@H](CCC(=O)O)NC(=O)[C@H](CC(C)C)NC(=O)[C@H](Cc1ccc(O)cc1)NC(=O)[C@H](CO)NC(=O)[C@H](CSC1CC(=O)N(CCCCCC(=O)Nc2ccc(C(c3c(O)c4ccccc4oc3=O)c3c(O)c4ccccc4oc3=O)cc2)C1=O)NC(=O)[C@@H](NC(=O)[C@H](CC(=O)O)NC(=O)[C@H](CO)NC(=O)[C@@H](NC(=O)[C@H](Cc1ccccc1)NC(=O)[C@@H](NC(=O)CNC(=O)[C@H](CCC(=O)O)NC(=O)CNC(=O)[C@@H](N)Cc1cnc[nH]1)[C@@H](C)O)[C@@H](C)O)C(C)C)C(=O)N[C@@H](C)C(=O)N[C@@H](Cc1c[nH]c2ccccc12)C(=O)N[C@@H](CC(C)C)C(=O)N[C@H](C(=O)N[C@@H](CCCCN)C(=O)NCC(=O)N[C@@H](CCCNC(=N)N)C(N)=O)C(C)C` (stereo partly specified): the EC50 in data set [1] turned out to be 33.6 pM. The fraction unbound at 3 h, 100 ug/mL on albumin is 0.162. This compound had a half-life at 1000 ng/mL in data set [2] of 20.7 h.
Consider `CC[C@H](C)[C@H](NC(=O)[C@H](Cc1ccccc1)NC(=O)[C@H](CCC(=O)O)NC(=O)[C@H](CCCCN)NC(=O)[C@H](C)NC(=O)[C@H](C)NC(=O)[C@H](CCC(N)=O)NC(=O)CNC(=O)[C@H](CCC(=O)O)NC(=O)[C@H](CC(C)C)NC(=O)[C@H](Cc1ccc(O)cc1)NC(=O)[C@H](CO)NC(=O)[C@H](CSC1CC(=O)N(CCC(=O)Nc2ccc(C(c3c(O)c4ccccc4oc3=O)c3c(O)c4ccccc4oc3=O)cc2)C1=O)NC(=O)[C@@H](NC(=O)[C@H](CC(=O)O)NC(=O)[C@H](CO)NC(=O)[C@@H](NC(=O)[C@H](Cc1ccccc1)NC(=O)[C@@H](NC(=O)CNC(=O)[C@H](CCC(=O)O)NC(=O)CNC(=O)[C@@H](N)Cc1cnc[nH]1)[C@@H](C)O)[C@@H](C)O)C(C)C)C(=O)N[C@@H](C)C(=O)N[C@@H](Cc1c[nH]c2ccccc12)C(=O)N[C@@H](CC(C)C)C(=O)N[C@H](C(=O)N[C@@H](CCCCN)C(=O)NCC(=O)N[C@@H](CCCNC(=N)N)C(N)=O)C(C)C` (stereo partly specified), for which, in data set [1], the 50% effective concentration (EC50) was found to be 26.1 pM. Further, the fraction unbound at 3 h, 100 ug/mL at albumin was 0.31. Moreover, in data set [2], the half-life at 1000 ng/mL was 13.6 h.
The corresponding values for `CC[C@H](C)[C@H](NC(=O)[C@H](Cc1ccccc1)NC(=O)[C@H](CCC(=O)O)NC(=O)[C@H](CCCCN)NC(=O)[C@H](C)NC(=O)[C@H](C)NC(=O)[C@H](CCC(N)=O)NC(=O)CNC(=O)[C@H](CCC(=O)O)NC(=O)[C@H](CC(C)C)NC(=O)[C@H](Cc1ccc(O)cc1)NC(=O)[C@H](CO)NC(=O)[C@H](CO)NC(=O)[C@@H](NC(=O)[C@H](CC(=O)O)NC(=O)[C@H](CO)NC(=O)[C@@H](NC(=O)[C@H](Cc1ccccc1)NC(=O)[C@@H](NC(=O)CNC(=O)[C@H](CCC(=O)O)NC(=O)CNC(=O)[C@@H](N)Cc1cnc[nH]1)[C@@H](C)O)[C@@H](C)O)C(C)C)C(=O)N[C@@H](C)C(=O)N[C@@H](Cc1c[nH]c2ccccc12)C(=O)N[C@@H](CC(C)C)C(=O)N[C@H](C(=O)N[C@@H](CSC1CC(=O)N(CCCCCCCCCCCC(=O)Nc2ccc(C(c3c(O)c4ccccc4oc3=O)c3c(O)c4ccccc4oc3=O)cc2)C1=O)C(=O)NCC(=O)N[C@@H](CCCNC(=N)N)C(N)=O)C(C)C` (stereo partly specified) are 18.1 pM, 0.168 and 38.6 h.
For `CC[C@H](C)[C@H](NC(=O)[C@H](Cc1ccccc1)NC(=O)[C@H](CCC(=O)O)NC(=O)[C@H](CCCCN)NC(=O)[C@H](C)NC(=O)[C@H](C)NC(=O)[C@H](CCC(N)=O)NC(=O)CNC(=O)[C@H](CCC(=O)O)NC(=O)[C@H](CC(C)C)NC(=O)[C@H](Cc1ccc(O)cc1)NC(=O)[C@H](CO)NC(=O)[C@H](CO)NC(=O)[C@@H](NC(=O)[C@H](CC(=O)O)NC(=O)[C@H](CO)NC(=O)[C@@H](NC(=O)[C@H](Cc1ccccc1)NC(=O)[C@@H](NC(=O)CNC(=O)[C@H](CCC(=O)O)NC(=O)CNC(=O)[C@@H](N)Cc1cnc[nH]1)[C@@H](C)O)[C@@H](C)O)C(C)C)C(=O)N[C@@H](C)C(=O)N[C@@H](Cc1c[nH]c2ccccc12)C(=O)N[C@@H](CC(C)C)C(=O)N[C@H](C(=O)N[C@@H](CCCCN)C(=O)NCC(=O)N[C@@H](CCCNC(=N)N)C(=O)N[C@@H](CSC1CC(=O)N(CCC(=O)Nc2ccc(C(c3c(O)c4ccccc4oc3=O)c3c(O)c4ccccc4oc3=O)cc2)C1=O)C(N)=O)C(C)C` (stereo partly specified), in that order: 3 pM, 0.332 and 9.7 h.
For the compound `CC[C@H](C)[C@H](NC(=O)[C@H](Cc1ccccc1)NC(=O)[C@H](CCC(=O)O)NC(=O)[C@H](CCCCN)NC(=O)[C@H](C)NC(=O)[C@H](C)NC(=O)[C@H](CCC(N)=O)NC(=O)CNC(=O)[C@H](CCC(=O)O)NC(=O)[C@H](CC(C)C)NC(=O)[C@H](Cc1ccc(O)cc1)NC(=O)[C@H](CO)NC(=O)[C@H](CO)NC(=O)[C@@H](NC(=O)[C@H](CC(=O)O)NC(=O)[C@H](CO)NC(=O)[C@@H](NC(=O)[C@H](Cc1ccccc1)NC(=O)[C@@H](NC(=O)CNC(=O)[C@H](CCC(=O)O)NC(=O)CNC(=O)[C@@H](N)Cc1cnc[nH]1)[C@@H](C)O)[C@@H](C)O)C(C)C)C(=O)N[C@@H](C)C(=O)N[C@@H](Cc1c[nH]c2ccccc12)C(=O)N[C@@H](CC(C)C)C(=O)N[C@H](C(=O)N[C@@H](CCCCN)C(=O)NCC(=O)N[C@@H](CCCNC(=N)N)C(N)=O)C(C)C`, on albumin, the fraction unbound at 3 h, 100 ug/mL was 0.937. This compound had a half-life at 1000 ng/mL in data set [2] of 0.8 h.
